Experimental data published in ChEMBL document CHEMBL4270517, “New 6- and 7-heterocyclyl-1H-indole derivatives as potent tubulin assembly and cancer cell growth inhibitors” (Eur J Med Chem, 2018).
Active and inactive are the calls of the source. No cut-off for these calls is given here.

Key:
Tubulin = experiment: Inhibition of tubulin polymerization (unknown origin) preincubated for 15 mins followed by GTP addition measured for 20 mins by spectrophotometric method; format: protein-complex assay, Homo sapiens
Method in brief: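 Purified tubulin at 10 µM in 0.8 M monosodium glutamate pH 6.6 with 4% DMSO and varying compound; preincubated 15 min at 30 °C, chilled on ice, GTP to 0.4 mM added, turbidity at 350 nm followed 20 min at 30 °C. Extent of assembly measured; IC50 derived.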

Tubulin (Homo sapiens) [1] = target: T1, Tubulin (Homo sapiens) (UniProt P68371+Q9H4B7+P0DPH7+P68366+Q13509+Q71U36+P04350+Q3ZCM7+P07437+P68363+Q9BQE3+Q6PEY2+Q13885+Q9BVA1+Q9BUF5); experiment: Inhibition of [3H]colchicine binding to tubulin (unknown origin) at 5 uM after 10 mins relative to control; format: protein-complex assay
MCF7 = experiment: Growth inhibition of human MCF7 cells after 96 hrs by trypan blue exclusion assay; format: functional, cell-based; conditions: MCF7, 96 h
OVCAR-8 = experiment: Growth inhibition of human OVCAR8 cells after 96 hrs by trypan blue exclusion assay; format: functional, cell-based; conditions: OVCAR-8, 96 h
NCI/ADR-RES = experiment: Growth inhibition of human NCI/ADR-RES cells after 96 hrs by trypan blue exclusion assay; format: functional, cell-based
HepG2 = experiment: Growth inhibition of human HepG2 cells after 48 hrs by MTT assay; format: functional, cell-based; conditions: HepG2, 48 h
HeLa = experiment: Induction of cell death in human HeLa cells at 20 nM after 24 hrs by annexin V-FITC staining based flow cytometry
Tubulin (Homo sapiens) [2] = target: T1, Tubulin (Homo sapiens); experiment: Inhibition of tubulin polymerization in human HeLa cells assessed as formation of sparse tubulin foci at >= 50 nM by DAPI staining based immunofluorescence analysis; format: cell-based
Method in brief: (§1)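 HeLa cells on poly-L-lysine coverslips treated 24 h with 20–100 nM compound, fixed in methanol 6 min, immunostained for α-tubulin (FITC secondary), DNA counterstained with DAPI; spindle and microtubule morphology of mitotic cells examined by epifluorescence microscopy with 100× oil objective.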

Tubulin (Homo sapiens) [3] = target: T1, Tubulin (Homo sapiens); experiment: Inhibition of tubulin polymerization in human HeLa cells assessed as fragmented or multipolar spindles formation at 20 nM by DAPI staining based immunofluorescence analysis; format: cell-based; method in brief: as §1
Tubulin (Homo sapiens) [4] = target: T1, Tubulin (Homo sapiens); experiment: Inhibition of tubulin polymerization in human HeLa cells assessed as fragmented or multipolar spindles formation at 20 to 50 nM by DAPI staining based immunofluorescence analysis; format: cell-based; method in brief: as §1
Tubulin (Homo sapiens) [5] = target: T1, Tubulin (Homo sapiens); experiment: Inhibition of tubulin polymerization in human HeLa cells assessed as microtubule asters formation at 100 nM by DAPI staining based immunofluorescence analysis; format: cell-based; method in brief: as §1

| IC50 (Tubulin) | inhibition (Tubulin (Homo sapiens) [1]) | Compound | other results |
| --- | --- | --- | --- |
| 1300 nM | 76% | COc1cc(Sc2c[nH]c3ccc(-c4cccs4)cc23)cc(OC)c1OC |  |
| 870 nM | 81% | COc1cc(Sc2c[nH]c3ccc(-c4ccco4)cc23)cc(OC)c1OC |  |
| 1300 nM | 86% | COc1cc(Sc2c[nH]c3c(-c4ccoc4)cccc23)cc(OC)c1OC |  |
| 470 nM | 95% | COc1cc(Sc2c[nH]c3cc(-c4cccs4)ccc23)cc(OC)c1OC |  |
|  | 70% | COc1cc(C(=O)c2c[nH]c3c(-c4ccco4)cccc23)cc(OC)c1OC |  |
| 1800 nM | 63% | COc1cc(Sc2c[nH]c3ccc(-c4ccoc4)cc23)cc(OC)c1OC |  |
| 590 nM | 97% | COc1cc(Sc2c[nH]c3cc(-c4ccco4)ccc23)cc(OC)c1OC |  |
| 1300 nM | 77% | COc1cc(Sc2c[nH]c3c(-c4ccsc4)cccc23)cc(OC)c1OC |  |
| 640 nM | 95% | COc1cc(Sc2c[nH]c3c(-c4ccco4)cccc23)cc(OC)c1OC |  |
| 570 nM | 89% | COc1cc(Sc2c[nH]c3c(-c4cccs4)cccc23)cc(OC)c1OC | inhibition (Tubulin (Homo sapiens) [4]): Active; inhibition (Tubulin (Homo sapiens) [5]): Active |
| 2300 nM | 90% | COc1cc(Sc2c[nH]c3cc(-c4ccoc4)ccc23)cc(OC)c1OC |  |

Further lines, the compound ahead of its results:

| Compound | IC50 (Tubulin) | inhibition (Tubulin (Homo sapiens) [1]) | other results |
| --- | --- | --- | --- |
| COc1cc(C(=O)c2c[nH]c3c(-c4ccoc4)cccc23)cc(OC)c1OC | 3000 nM | 29% |  |
| COc1cc(C(=O)c2c[nH]c3cc(-c4ccco4)ccc23)cc(OC)c1OC | 760 nM | 96% |  |
| COc1cc(C(=O)c2c[nH]c3c(-c4cccs4)cccc23)cc(OC)c1OC | 2600 nM | 48% |  |
| COc1cc(C(=O)c2c[nH]c3cc(-c4cccs4)ccc23)cc(OC)c1OC | 380 nM | 96% |  |
| COc1cc(C(=O)c2c[nH]c3c(-c4ccsc4)cccc23)cc(OC)c1OC | 6200 nM |  |  |
| COc1cc(C(=O)c2c[nH]c3cc(-c4ccoc4)ccc23)cc(OC)c1OC | 610 nM | 96% |  |
| COc1ccc(/C=C\c2cc(OC)c(OC)c(OC)c2)cc1O [COMBRETASTATIN A4] |  |  | IC50 (MCF7): 5 to 13 nM; IC50 (OVCAR-8): 4 nM; IC50 (NCI/ADR-RES): 3.5 nM |
| CC(=O)O[C@H]1C(=O)[C@@]2(C)[C@H]([C@H](OC(=O)c3ccccc3)[C@]3(O)C[C@H](OC(=O)[C@H](O)[C@@H](NC(=O)c4ccccc4)c4ccccc4)C(C)=C1C3(C)C)[C@]1(OC(C)=O)CO[C@@H]1C[C@@H]2O [PACLITAXEL] |  |  | IC50 (MCF7): 5.5 nM; IC50 (HepG2): 2660 nM; IC50 (OVCAR-8): 4 nM; IC50 (NCI/ADR-RES): 3100 nM |
| COc1cc(C(=O)c2c[nH]c3cc(-c4ccsc4)ccc23)cc(OC)c1OC | 600 nM | 94% |  |
| CC[C@]1(O)C[C@@H]2CN(CCc3c([nH]c4ccccc34)[C@@](C(=O)OC)(c3cc4c(cc3OC)N(C)[C@H]3[C@@](O)(C(=O)OC)[C@H](OC(C)=O)[C@]5(CC)C=CCN6CC[C@]43[C@@H]65)C2)C1 |  |  | Activity (HeLa): Active |
| COc1cc(Sc2c[nH]c3cc(-c4ccsc4)ccc23)cc(OC)c1OC | 580 nM | 97% | inhibition (Tubulin (Homo sapiens) [2]): Active; inhibition (Tubulin (Homo sapiens) [3]): Active |
| COc1cc(Sc2c(-c3cccs3)[nH]c3ccccc23)cc(OC)c1OC | 740 nM | 88% |  |
| COc1cc(Sc2c[nH]c3ccc(-c4ccsc4)cc23)cc(OC)c1OC | 1700 nM | 72% |  |
